Laboratory results reported in PubChem BioAssay AID1258 (University of Pittsburgh Molecular Library Screening Center, 2008).
Hit rate of the full screen: of about 1,100 compounds, about 150 (14%) were called active. Inconclusive results (about 1%) are left out.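 The calls were made as follows: active = inhibition above about 50% in both repeat tests (limit read from the data); inconclusive = one repeat under the set limit, the other over it; inactive = both repeats under the set limit.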 Only a sample is shown.

assay: Leishmania major promastigote growth inhibition, confirmation, 1 µM repeat of primary hits (AID 1258); conditions: L. major promastigote growth, resazurin fluorescence, 48 h; at 1 µM; active compounds read high
Procedure, shortened: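 Assay system: Leishmania major promastigote parasites. Amount: 5,000 promastigotes per well. Incubation: 44 h compound exposure plus 4 h dye step, both 28 °C. Evaluation: parasite viability inhibition versus plate controls. Benchmarks: DMSO high/low controls plus tamoxifen reference.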

inhibition, inactive:
CN(C)c1ccc(/C=N\S(=O)(=O)c2ccccc2)cc1 -0.93%, O=C(CCN1C(=O)c2ccccc2C1=O)Nc1cccc(F)c1 -12.6%, COc1ccc(-c2cc(C(F)(F)F)nc(S(C)(=O)=O)n2)cc1OC 36.4%, Fc1cc(F)c2nc(Nc3nc4c(F)cccc4s3)sc2c1 -9.65%, Clc1ccc(-n2nnnc2-c2cnc(-c3ccccn3)nc2-c2cccs2)cc1 -17.1%, CC12CCC(C(=O)N(NC(=O)c3ccccc3O)C1=O)C2(C)C (stereo not given) -15.5%, COCCN(CCOC)S(=O)(=O)c1ccc(C(=O)Nc2nc3c(s2)CCc2ccccc2-3)cc1 -8.24%, Cc1nc([N+](=O)[O-])nn1C12CC3CC(CC(Br)(C3)C1)C2 38.5%, O=C(NC(Cc1c[nH]c2ccccc12)C(=O)N/N=C/c1ccc(Br)cc1)c1cccs1 (stereo not given) -12.7%, CC(=O)NC1C(Oc2ccc(C)cc2)OC2COC(c3ccco3)OC2C1O (stereo not given) -11.1%, Cc1c(Br)cc(C(=O)N2CCCCCC2)c(C)c1C -3.85%, Cc1nn(CC2CC2)c(=O)n1N(C)c1ncc(C(F)(F)F)cc1Cl -15.7%, N#Cc1ccc(N2Cc3ccccc3/C2=N/C(=O)Nc2ccc(Cl)cc2)cc1 14%, CN(C)c1ccc(/C=C2\NC(=S)N(Cc3ccccc3)C2=O)cc1 -11.8%, O=C(c1ccc(-c2ccccc2)cc1)C1CCCN(C(=O)c2cncs2)C1 (stereo not given) -12.9%, CC(=O)NC1C(OCc2ccccc2)OC(COC(C)=O)C(OC(C)=O)C1OC(C)=O (stereo not given) -7.57%, Cc1nnc(-c2ccc(Oc3ccc(C)c(C)c3)c([N+](=O)[O-])c2)o1 -11.1%, CCCCn1c(=S)[nH]c2cc(S(=O)(=O)N3CCCCC3)ccc21 9.63%, N#Cc1ccccc1-n1c(N)c(C(=O)N2CCCC2)sc1=S -0.236%, COc1ccc(COC(=O)c2n[nH]c3ccccc23)cc1F -13%, c1ccc(CC2CCN(c3nc4ccccc4n4cnnc34)CC2)cc1 -11.4%, CCOC(=O)N1CCN(C(c2cccnc2)c2ccc3cccnc3c2O)CC1 (stereo not given) -7.1%, CCOC(=O)c1c(C2CC2)csc1NC(=O)CSCc1c(C)noc1C -3.56%, CN(C)Cc1ccccc1C1(O)c2ccccc2CSc2ccccc21 (stereo not given) -1.45%, Cc1cccc(-n2c(C)cc(/C=N/NC(N)=S)c2C)c1 15.8%
